ARNT-TACC3 inh = ARNT/TACC3 interaction disruption; Q9Y6A5; AlphaScreen His-ARNT PAS-B/GST-TACC3 binding, luminescence; TACC3 fragment carries E629A point mutation; inhibition, % at 9.99 µM; 390,000 compounds, 0.66% hits;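 active = mean inhibition of replicates at least 50% and at least half of replicates each reaching 50%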;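 note: 0% = complete ARNT plus TACC3 wells and 100% = ARNT alone without TACC3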
FN deposit inh = fibronectin deposition inhibition. 350,000 compounds, 0.086% hits. inhibition, % at 12.6 µM. AH1F fibroblasts, Alexa488-fibronectin deposition fluorescence, overnight;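 active = mean inhibition across replicates of 30% or more, regardless of how many single replicates reach that level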;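 note: positive control wells lacked labelled fibronectin entirely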
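Test system: AH1F fibroblast monolayer depositing Alexa488-labelled fibronectin into matrix. Input: 10000 cells per well. Technique: fluorescence, ex 485 nm, em 525 nm. Buffer or medium: DMEM plus 2% serum, read in PBS. Timing: 1 h cell adhesion before compound, then overnight fibronectin incubation. Compound: single dose, pinned. Read-out basis: inhibition from reduced deposited-fibronectin fluorescence.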
SIRT5 block = blocks human SIRT5 desuccinylation of peptide; Purified SirT5, succinyl-peptide AMC, trypsin-coupled fluorescence; inhibition, % at 15 µM; 330,000 compounds, 1.1% hits; AID 652115; in the data active = inhibition above about 15%
Target sequence (Q9NXA8 whole entry, looked up): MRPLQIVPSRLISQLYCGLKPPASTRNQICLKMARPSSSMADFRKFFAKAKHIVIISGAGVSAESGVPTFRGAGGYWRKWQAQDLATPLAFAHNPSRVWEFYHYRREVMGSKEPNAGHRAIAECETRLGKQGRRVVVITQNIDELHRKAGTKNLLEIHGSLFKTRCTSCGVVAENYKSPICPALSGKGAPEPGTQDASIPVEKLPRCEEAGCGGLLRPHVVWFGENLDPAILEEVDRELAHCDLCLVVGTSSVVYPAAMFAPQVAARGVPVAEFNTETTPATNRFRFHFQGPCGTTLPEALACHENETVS
DENV2 CPE rescue = DENV2-induced cell death inhibition | DENV2-infected cells, cytopathic effect rescue, plate reader | CPE inhibition, % at 9.99 µM | 350,000 compounds, 1.7% hits | AID 651640; in the data active = CPE inhibition above about 20%, passing the limit was not always enough; tested in BHK-21 cells;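 note: 0% = median of neutral control wells and 100% = median of positive control wells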
XiGFP reactiv = reactivates the inactive X chromosome in mouse fibroblasts. XiGFP mouse fibroblasts, % GFP-positive cells imaging, 3 d; cells co-treated with 5-aza-dC sensitizer; scaled so ellipticine positive control = 100%. 360,000 compounds, 0.055% hits. activation, % at 7.58 µM;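 active = mean normalized replicate activation at least 10% and every replicate at or above 10%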;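 note: 0% = median of on-plate neutral control wells and 100% = ellipticine 6 µM median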
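Assay system: SV40-immortalized XiGFP fibroblast cells, line 68-5-11; buffer or medium: DMEM plus 5-aza-dC sensitizer; compound: one concentration, pinned; timing: compounds 3 days, fix/stain 15 min at room temperature; benchmarks: positive control ellipticine, 6 µM final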
FGF22 binding = binders of recombinant human FGF22 by thermal shift; Q9HCT0; SYPRO orange fluorescence; percent of sucrose octasulfate shift, DMSO zero; 340,000 compounds, 1.5% hits; activity (Tm shift, normalised), % at 9.99 µM; AID 651658;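 active = mean Tm shift, scaled 0 neutral to 100 positive control, at about 1.3% or above, every replicate too, limit read from the data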
Target sequence (Q9HCT0 whole entry, looked up): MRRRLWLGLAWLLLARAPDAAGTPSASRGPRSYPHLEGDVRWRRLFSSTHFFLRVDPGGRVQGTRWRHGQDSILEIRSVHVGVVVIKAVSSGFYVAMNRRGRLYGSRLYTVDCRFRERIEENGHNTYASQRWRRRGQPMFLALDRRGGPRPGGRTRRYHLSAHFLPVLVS
The depositor's hits bear a star. Sampled rows, rich in hits. Any-hit rate of the full collection: about 3.8%.

For C=CCNC(=O)CN1CCC(c2nc3ccccc3[nH]2)CC1 the results were ARNT-TACC3 inh -2, FN deposit inh 8, SIRT5 block -4, DENV2 CPE rescue -7, XiGFP reactiv 0 and FGF22 binding 0.
O=C1c2ccccc2/C(=C\c2ccc(Br)nc2)N1c1ccccc1 was read as FN deposit inh 12, DENV2 CPE rescue 47*, XiGFP reactiv 0 and FGF22 binding 43*.
`Cc1ccc(S(=O)(=O)Nc2ccc3c(c2)C(=O)N([C@H](C)CO)C[C@H](C)[C@@H](CN(C)S(=O)(=O)c2ccc(Cl)cc2)O3)cc1` gave SIRT5 block 3, DENV2 CPE rescue 15, XiGFP reactiv 0 and FGF22 binding -1.
For Cc1ccccc1C(=O)NCC(=O)OCC(=O)NNC(=O)c1ccccc1F the results were FN deposit inh -5, SIRT5 block -2, DENV2 CPE rescue 0, XiGFP reactiv 0 and FGF22 binding 0.
c1ccc(-c2nc(N3CCOCC3)c3ccccc3n2)nc1 was read as FN deposit inh -2.
For CN1C(=O)c2cc(NS(C)(=O)=O)ccc2OC[C@@H]2O[C@@H](CC(=O)NCc3ccccc3)CC[C@@H]21 the results were ARNT-TACC3 inh -1, FN deposit inh 8, SIRT5 block -1, DENV2 CPE rescue -13, XiGFP reactiv 0 and FGF22 binding 0.
Screening CNC(=O)C[C@H]1CC[C@@H]2[C@H](COC[C@@H](O)CN2C(=O)Nc2cccc(OC)c2)O1 returned ARNT-TACC3 inh -3, FN deposit inh 7, SIRT5 block -6, DENV2 CPE rescue 7, XiGFP reactiv 0 and FGF22 binding 0.
`CC(=O)N1C[C@@H]2C(c3ccccc3)[C@@H](C1)N2CC(F)(F)F` (some centres not stated) gave FN deposit inh -7 and XiGFP reactiv 0.
`Cc1oc2c(C)c3oc(=O)c(CCC(=O)NCCCN4CCOCC4)c(C)c3cc2c1C` gave ARNT-TACC3 inh 35, SIRT5 block -3, DENV2 CPE rescue inconclusive and FGF22 binding 0.
COc1ccc(C(=O)c2c(C)c3cc(C)ccc3n2CC(O)CN2CCOCC2)cc1 (configuration not stated) was read as ARNT-TACC3 inh 14, FN deposit inh 1, SIRT5 block 10, DENV2 CPE rescue -7, XiGFP reactiv 0 and FGF22 binding 44*.
`CC1(C)CC(NC(=O)COc2ccccc2Cl)CC(C)(C)N1` gave FN deposit inh 3, SIRT5 block -4, DENV2 CPE rescue 33*, XiGFP reactiv 0 and FGF22 binding 44*.
`CC(C)(C)c1ccc(-n2nc(C#N)c(Cl)cc2=O)cc1` gave FN deposit inh 30*, SIRT5 block 2, DENV2 CPE rescue 4, XiGFP reactiv 0 and FGF22 binding 0.
Oc1ccc(Cl)cc1N=Nc1ccccc1 was read as ARNT-TACC3 inh -3, FN deposit inh -2, SIRT5 block 2, DENV2 CPE rescue -2, XiGFP reactiv 0 and FGF22 binding 0.
For CCOC(=O)[C@]12CCC=C1N(Cc1ccc3c(c1)OCO3)C(=O)[C@H](CC(=O)NCc1cccs1)C2 the results were FN deposit inh 9, DENV2 CPE rescue 1, XiGFP reactiv 0 and FGF22 binding 43*.
COc1ccc(S(=O)(=O)N(C)C[C@H]2Oc3ccc(NS(=O)(=O)c4cn(C)cn4)cc3CC(=O)N([C@@H](C)CO)C[C@H]2C)cc1 was read as SIRT5 block -3, DENV2 CPE rescue -2, XiGFP reactiv 0 and FGF22 binding 0.
For CCCNC(=O)N1C[C@@H]2[C@H](c3ccccc31)[C@H](CO)N2C(=O)C1CCOCC1 the results were ARNT-TACC3 inh -4, DENV2 CPE rescue -6 and XiGFP reactiv 0.
For CCCCn1c(-c2csc(C(C)C)c2)n[nH]c1=S the results were ARNT-TACC3 inh 0, FN deposit inh 4, SIRT5 block 17*, DENV2 CPE rescue 15, XiGFP reactiv 0 and FGF22 binding 0.
CO[C@H]1CN(C)C(=O)c2ccc(NC(=O)c3ccccc3)cc2OC[C@@H](C)N(C(=O)CN(C)C)C[C@@H]1C was read as ARNT-TACC3 inh -8, FN deposit inh 3, SIRT5 block 0, DENV2 CPE rescue 28*, XiGFP reactiv 1 and FGF22 binding 0.
For CNC[C@H]1Oc2ccc(NS(=O)(=O)c3ccc(Cl)cc3)cc2CC(=O)N([C@@H](C)CO)C[C@@H]1C the results were ARNT-TACC3 inh 17, FN deposit inh -6, SIRT5 block -3, DENV2 CPE rescue 27*, XiGFP reactiv -1 and FGF22 binding 0.
Cc1ccccc1S(=O)(=O)Nc1cccnc1 was read as ARNT-TACC3 inh -7.
Screening CS(=O)(=O)N1[C@@H]2c3ccc(-c4cccc(F)c4)c(=O)n3C[C@@H]2[C@@H](CO)[C@@H]1C(=O)NC1CCC1 returned SIRT5 block -15, DENV2 CPE rescue -11 and XiGFP reactiv 0.
For CCCNC(=O)C1(C)CCN(C(=O)Cc2ccc(OC)c(OC)c2)C1 (configuration not stated) the results were FN deposit inh -5, DENV2 CPE rescue 3, XiGFP reactiv 0 and FGF22 binding 0.
